# Source: PubChem BioAssay (The Scripps Research Institute Molecular Screening Center)
# Rows were chosen to be rich in hits. Some 2.7% of all compounds tested hit in one or more screens of this group.
# TCR-CD3 inh: inhibitors of human TCR-CD3 interaction, primary screen, biochemical, fluorescence, TAMRA-labeled TCR probe. T-cell receptor (TCR). inhibition, % at 9.4 µM. 360,000 tested, 0.37% active. AID 651800, 2012; in the data active means inhibition above about 19%;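 further: recombinant mutant TCR 2C K166C tagged with TAMRA read by polarization; 0% = receptor in buffer alone and 100% = receptor with positive control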
# SIAE inh: human SIAE inhibitors, primary screen, biochemical, fluorescence polarization, FP-Rh probe, 1536-well HTS. Sialate O-acetylesterase (Homo sapiens), Q9HAT2. SIAE FP-Rh probe binding. inhibition, % at 9.66 µM. 370,000 tested, 0.69% active;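 active means inhibition above a cutoff: mean of compounds within the control limits plus 3 SD of those, cut at about 17% in these data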;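 further: 0% = plate median of compound wells and 100% = probe without SIAE protein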
# PRMT1 inh: PRMT1 methyltransferase inhibitors, primary screen, biochemical, fluorescence polarization | AID 652257, 2013 | Protein arginine N-methyltransferase 1 (Homo sapiens), Q99873 | recombinant PRMT1, activity-based probe fluorescence polarization | 370,000 tested, 1.3% active | inhibition, % at 2.79 µM;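 active means inhibition above about 21% made by adding two undisclosed values, limit read from the data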
# HTRA1 inh: HTRA1 serine protease inhibitors, primary screen, biochemical, fluorescence polarization, HTS | Q92743 | recombinant HTRA1, FP-rhodamine activity-based probe | inhibition, % at 5.96 µM | 340,000 tested, 0.5% active | AID 504803, 2011; in the data active means inhibition above about 36%;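 further: 0% = enzyme with DMSO and 100% = wells lacking enzyme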
# Target sequence (Q92743 whole entry, looked up): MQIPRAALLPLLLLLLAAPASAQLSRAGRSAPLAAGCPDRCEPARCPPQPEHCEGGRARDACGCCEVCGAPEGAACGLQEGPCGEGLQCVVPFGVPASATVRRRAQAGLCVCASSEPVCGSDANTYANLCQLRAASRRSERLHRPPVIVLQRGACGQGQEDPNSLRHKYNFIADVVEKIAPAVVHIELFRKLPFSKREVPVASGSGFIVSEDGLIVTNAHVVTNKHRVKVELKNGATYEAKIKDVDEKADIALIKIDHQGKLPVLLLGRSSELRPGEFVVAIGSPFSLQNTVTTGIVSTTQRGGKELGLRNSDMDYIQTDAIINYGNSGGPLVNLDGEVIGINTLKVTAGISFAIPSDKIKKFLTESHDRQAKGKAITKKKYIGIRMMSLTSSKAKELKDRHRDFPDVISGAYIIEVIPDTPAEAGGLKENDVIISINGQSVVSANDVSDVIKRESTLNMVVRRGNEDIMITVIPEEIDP
# ABHD4 inh: ABHD4 inhibitors, primary screen, biochemical, fluorescence polarization, mouse; purified mABHD4, FP-Rh probe fluorescence polarization; inhibition, % at 8.92 µM; 370,000 tested, 0.54% active;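 active means inhibition exceeding the mean over every tested compound plus 3 SD, cut at about 30% in these data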;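 further: 0% = plate median of compound wells and 100% = S159A mutant with DMSO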
#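 system = mouse ABHD4 enzyme, wild type | medium = HEPES pH 7.0, NaCl, Pluronic buffer | also added = FP-Rh probe | incubation = Enzyme–compound pre-incubation 45 min, then probe 60 min, both 25 °C | technique = fluorescence polarization, excitation 525 nm, emission 598 nm, BODIPY TMR filters | controls = S159A mutant high control, sample median low control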
# SIAE confirm: human SIAE inhibitors, retest, confirmation, biochemical, fluorescence polarization, FP-Rh probe, triplicate. 2,300 tested, 13% active. SIAE FP-Rh activity-based probe. shares compounds with SIAE inh. inhibition, % at 9.66 µM;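 active means mean inhibition of the replicates above the hit cutoff set in the primary screen, cut at about 17% in these data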;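 further: 0% = SIAE with DMSO and probe and 100% = probe without SIAE; inhibitors lower polarization as more probe stays unbound to SIAE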
# Numbers without * were called inactive; / = no result given.
SMILES,TCR-CD3 inh,SIAE inh,PRMT1 inh,HTRA1 inh,ABHD4 inh,SIAE confirm
Cc1cc(-c2csc(NC(=O)c3ccc(=O)[nH]c3)n2)c(C)n1Cc1ccccc1,1,26*,10,18,-6,0
CN(C)c1nc2c(N)ncnc2n1[C@H]1O[C@@H](CO)[C@H](O)[C@@H]1O,1,22*,1,2,5,2
COc1ccccc1C(=O)Nc1ccc(S(=O)(=O)Nc2nccs2)cc1,-2,0,-2,-1,3,/
COC(=O)Cn1cnc2c(NC(=O)c3ccccc3)ncnc21,8,-1,-2,/,2,/
CC1=C(C(=O)N2CCCCCC2)CC(CC(=O)NC2CC2)C(=O)N1Cc1ccccc1 (stereo not given),-8,1,1,/,-5,/
NC(=O)c1ccc(NC(=O)c2cc(S(=O)(=O)N3CCCCC3)ccc2N2CCOCC2)cc1,-1,21*,3,-3,5,-3
CN1C(=O)[C@@](O)(c2cn(C)c3ccccc23)c2cc(Br)ccc21,-3,-5,-1,/,4,/
Cc1ccc(S(=O)(=O)N(C)c2ccccc2C(=O)N2CCCC2)cc1,2,17*,0,5,4,5
COc1ccc2c(c1)CC=C1C2CCC2(C)C(=O)C(=NO)CC12 (stereo not given),6,19*,-3,-8,-13,22*
COc1ccccc1Nc1ccc(NC(=O)c2cccc([N+](=O)[O-])c2C)cc1,-5,18*,15,20,5,5
C=CCCC[C@H]1OC(=O)[C@H](C)NC(=O)[C@H](C(C)C)NC(=O)[C@@H]2CCCN2C(=O)[C@H](Cc2ccccc2)OC(=O)[C@@H](C(C)C)N(C)C(=O)[C@H](C(C)C)NC(=O)C1(C)C,-7,2,4,/,-1,/
CC(=O)Nc1nc(C)c(-c2csc(Nc3cccc(C(C)=O)c3)n2)s1,-12,42*,8,12,21,65*
COc1ccc2c(c1)CCCN2C(=O)C1CCCN(S(=O)(=O)c2cccs2)C1 (stereo not given),/,4,-12,/,0,/
CC1CCN(c2c(NCc3ccc(C(=O)N(C)C4CCCCC4)cc3)c(=O)c2=O)CC1,6,1,-5,-4,-1,/
CC(=O)Oc1cc2c(C(C)=O)coc2c2ccccc12,7,-2,-1,6,-1,/
O=C1[C@@H](CCc2ccccc2)[C@@H]2c3ccccc3C=NN2[C@@H]2c3ccccc3C=NN12,/,18*,-5,/,-7,7
Cc1[nH]c2ccccc2c1/C=N/NC(=S)NC(C)C,-2,20*,1,17,10,14
O=Nc1c(O)[nH]c2ccc(F)cc12,-2,23*,0,15,12,22*
CN(C(=O)COC(=O)/C=C/c1ccc(F)cc1)c1c(N)n(Cc2ccccc2)c(=O)[nH]c1=O,0,0,-3,2,-2,/
CC(C)C[C@H]1CN([C@@H](CC(C)C)CN2CCC[C@H]2CN2C(=O)C(=O)NC[C@@H]2Cc2ccc(O)cc2)C(=O)C(=O)N1CCc1ccccc1,-9,20*,0,/,8,10
CC1CC(C)CN(C(=O)C2CCN(c3cncnc3)CC2)C1 (stereo not given),/,8,0,/,3,/
COc1ccc(OC)c(NC(=O)Nc2nc(C(N)CCc3ccccc3)cs2)c1 (stereo not given),-3,6,2,/,22,/
C/C(=N\Nc1nc2ccccc2[nH]1)c1cc2ccccc2o1,-4,24*,-3,8,29,16
COc1ccc(NS(=O)(=O)c2cccs2)cc1S(=O)(=O)N1CCCCC1,-5,19*,-1,4,1,0
CC(C)c1ccc(NC(=O)OC2CCC23CCC(c2ccccc2)CC3)cc1 (stereo not given),/,-3,4,/,-5,/
CC(C)[C@@H]1O[C@H](CCc2ccccc2)CC2=C1C(=O)OC(C)(C)O2,1,-3,0,/,-9,/
COc1ccc(CNC(=O)CCn2c(C)csc2=O)cc1,-5,-6,-1,3,-10,/
COCCn1c(-c2ccc(C#N)cc2)nc2c1c(=O)[nH]c(=O)n2Cc1ccccc1,7,-6,-1,6,7,/
COc1cccc(NC(=S)Nc2cc(C(=O)O)ccc2N2CC3CC(C2)c2cccc(=O)n2C3)c1 (stereo not given),-3,18*,0,3,6,3
